Entries after “also recorded” stand apart in the source; their conditions may differ. Like-named read-outs stand apart in the source and are kept apart here.
Legend:
NMDAR [1] = experiment: NMDA-induced increase in [Ca2+]c, calcium imaging; assay type: cell-based, rat; details: for IC50: read-out: IC50, inhibition of NMDA-induced increases in [Ca2+]c
[2] = tested on: NCXrev (reverse Na+/Ca2+ exchanger); experiment: Gramicidin-induced; assay type: cell-based, rat; details: for efficacy of inhibition of gramicidin-induced increase in [Ca2+]c / IC50: 5 μM gramicidin; for efficacy of inhibition of gramicidin-induced increase in [Ca2+]c: 1 μM MK801, 50 μM memantine, 200 μM AP-5 (Fig. 3); for IC50: read-out: IC50, inhibition of gramicidin-induced increase in [Ca2+]c, bath with 5 μM nifedipine and 1 mM ouabain, Suppl. Fig. 6
[3] = tested on: cultured hippocampal neurons; assay type: cell-based, rat
[4] = tested on: cultured hippocampal neurons; experiment: Glutamate-induced increase in [Na+]c, fluorescence imaging; assay type: cell-based, rat; details: 25 μM glutamate plus 10 μM glycine; for effect on glutamate-induced increase in [Na+]c: Sodium Green, 10 μM EIPA, 10 μM MK801; for effect on glutamate-induced increases in [Na+]c: SBFI, 1 μM MK801, 50 μM memantine, 200 μM AP-5
NCXrev = experiment: NCXrev-mediated ion currents, voltage ramp whole-cell patch-clamp; assay type: cell-based, rat; details: 5 mM Ni2+, 10 μM KB-R7943, 10 μM MK801, 50 μM memantine, 50 μM AP-5
NMDAR [5] = details: read-out: IC50, inhibition of NMDAR; ref Brustovetsky et al., 2011; cited from earlier work
[6] = tested on: cultured hippocampal neurons; details: CNQX 10–100 μM; ref Brustovetsky et al., 2011; cited from earlier work
[7] = tested on: cultured hippocampal neurons; experiment: NMDA-induced DCD, calcium imaging; assay type: cell-based, rat; details: 30 μM NMDA plus 10 μM glycine; MK801 1 μM, memantine 10 μM, AP-5 20 μM; Suppl. Fig. 3
NMDAR [8] = experiment: NMDA-induced ion currents, whole-cell voltage-clamp; assay type: cell-based, rat
[9] = tested on: cultured hippocampal neurons; experiment: Glutamate-induced plasma membrane depolarization; assay type: cell-based, rat; details: Annine-6plus; 25 μM glutamate plus 10 μM glycine; 1 μM MK801, 50 μM memantine, 200 μM AP-5
Method in brief: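 Rat P1 hippocampal neurons, glia-free, 12–14 DIV, in standard NaCl bath (pH 7.4). Loaded with 4 μM Annine-6plus for 5 min at room temperature; excitation 480 nm, emission >570 nm; F480 expressed as F/F0. Inhibitors in 0.2% DMSO. 142 mM KCl substituted for NaCl at end for full depolarization. Depolarization shown as % resting potential over time; mean ± s.e.m., n=3.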

[10] = tested on: cultured hippocampal neurons; experiment: NMDA-induced increase in [Na+]c; assay type: cell-based, rat; details: MK801 1 μM, memantine 10 μM, AP-5 20 μM; Suppl. Fig. 4
[11] = tested on: cultured hippocampal neurons; experiment: NMDA-induced plasma membrane depolarization; assay type: cell-based, rat; details: 30 μM NMDA plus 10 μM glycine; MK801 1 μM, memantine 10 μM, AP-5 20 μM; Suppl. Fig. 5
forward mode of NCX = experiment: Forward mode of NCX; assay type: cell-based; details: authors' unpublished data
neurons = details: ref Levy and Lipton, 1990; cited from earlier work
[12] = rat cultured hippocampal neurons, Suppl. Fig. 1
[13] = whole-cell voltage-clamp, Suppl. Fig. 2

Structure (SMILES)	effect on glutamate-induced DCD [3]	effect on glutamate-induced increase in [Na+]c [4]	effect on NCXrev-mediated ion currents (NCXrev)	extent of inhibition of NMDA-induced increases in [Ca2+]c (NMDAR [1]; [12])	IC50 (NMDAR [1]; [12])	efficacy of inhibition of gramicidin-induced increase in [Ca2+]c [2]	IC50 [2]	effect on DCD induced by NMDA [7]	effect on NMDA-induced ion currents (NMDAR [8]; [13])	effect on glutamate-induced increases in [Na+]c [4]	effect on glutamate-induced plasma membrane depolarization [9]	effect on [Na+]c elevated after NMDA application [10]	effect on plasma membrane depolarization induced by NMDA [11]	effect on forward mode of NCX (forward mode of NCX)	further results
CCN(c1nc(N)c(C(=O)NC(=N)N)nc1Cl)C(C)C [EIPA, 5-(N-ethyl-N-isopropyl)amiloride]	failed to prevent or attenuate	significantly attenuated	–	–	–	–	–	–	–	–	–	–	–	–	effect on NMDA-induced increase in [Ca2+]c (NMDAR [1]; EIPA 10 μM, Suppl. Fig. 9): inhibited neither NMDAR nor NCXrev; effect on gramicidin-induced increase in [Ca2+]c ([2]; EIPA 10 μM, Suppl. Fig. 9): inhibited neither NMDAR nor NCXrev
N=C(N)SCCc1ccc(OCc2ccc([N+](=O)[O-])cc2)cc1 [KB-R7943]	failed to prevent DCD	–	strongly attenuated	–	–	–	–	–	–	–	–	–	–	–	IC50 (NMDAR [5]): 13.4 ± 3.6 µM
N#Cc1cc2[nH]c(=O)c(=O)[nH]c2cc1[N+](=O)[O-] [CNQX, 6-cyano-7-nitroquinoxaline-2,3-dione]	–	–	–	–	–	–	–	–	–	–	–	–	–	–	effect on glutamate-induced DCD [6]: had no effect
C[C@]12N[C@H](Cc3ccccc31)c1ccccc12 [MK801]	completely prevented	failed to prevent or diminish	inhibited	completely inhibited	0.2 ± 0.04 µM	very effectively inhibited	0.5 ± 0.08 µM	completely prevented DCD	inhibited NMDA-induced ion currents	neither attenuated	nor prevented	significantly lowered	completely prevented	not affected	–
CC12CC3CC(C)(C1)CC(N)(C3)C2 [memantine]	completely prevented	–	inhibited	–	–	very effectively inhibited	17.1 ± 0.24 µM	completely prevented DCD	–	neither attenuated	nor prevented	significantly lowered	completely prevented	not affected	extent of inhibition of NMDA-induced increases in [Ca2+]c (NMDAR [1]): completely inhibited; IC50 (NMDAR [1]): 3.6 ± 0.05 µM; effect on NMDA-induced ion currents (NMDAR [8]): inhibited NMDA-induced ion currents
N[C@H](CCCP(=O)(O)O)C(=O)O [AP-5, D-(−)-2-Amino-5-phosphonopentanoic acid]	failed to prevent DCD; also recorded: failed to prevent or attenuate	–	practically without effect	completely inhibited	2.2 ± 0.03 µM	much less efficacious	2.8 ± 0.7 µM	completely prevented DCD	inhibited NMDA-induced ion currents	neither attenuated	nor prevented	significantly lowered	completely prevented	–	neuroprotection against glutamate excitotoxicity (neurons): only moderately effective

From publication PMC3299854 (Neurobiology of Disease, 2012)
